Measurements reported in ChEMBL document CHEMBL1944515 (J Med Chem, 2012).
Active and inactive are the calls of the source. The rule behind the calls is not given here.

Tests used:
[1] = Inhibition of bovine tubulin polymerisation after 20 mins by turbidimetric analysis; design: species or system Bos taurus
Outline: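 Bovine brain tubulin at 10 μM was preincubated with varying compound concentrations in glutamate buffer at 30 °C, cooled to 0 °C, and 0.4 mM GTP added. Samples were warmed to 30 °C and assembly followed by turbidity at 350 nm.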

LoVo [2] = assay: Cytotoxicity against human LoVo cells after 72 hrs by MTT assay; format: functional, cell-based
Outline: (§1)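 Cells seeded at 8 × 10^3 per well and left 18 h at 37 °C, 5% CO2, then given fresh medium with compound at a range of concentrations for 72 h; DMSO at most 0.25% final. Viability read by MTT relative to 0.25% DMSO-treated cells. […] LoVoDoxo kept in Ham's F12 with 0.1 μg/mL doxorubicin; A549-T12 kept in DMEM with 12 nM paclitaxel.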

LoVo [3] = assay: Cytotoxicity against human doxorubicin-resistant LoVo cells after 72 hrs by MTT assay; format: functional, cell-based; outline: as §1
HeLa [4] = assay: Induction of mitochondrial depolarization in human HeLa cells at 50 to 100 nM by JC1-based fluorescent staining; format: functional, cell-based; conditions: TDE = time-dependent effect
Outline: (§2)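 Mitochondrial membrane potential in HeLa cells after 24 or 48 h incubation, measured with the JC-1 dye by flow cytometry. Aggregates read as red (590 nm) and monomers as 530 nm; output is the percentage of depolarized cells. Mean ± SEM of three independent experiments.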

CCRF-CEM [5] = assay: Cytotoxicity against human CEM cells after 72 hrs by MTT assay; format: functional, cell-based; outline: as §1
Mus musculus = assay: Toxicity in BALB/c nude mouse assessed as change in body weight at 100 mg/kg, ip administered on days 0,2 and 4 measured after 1 week relative to control; format: organism-based; design: dose 100 mg/kg, route intraperitoneal; conditions: in vivo, 168 h
Outline: (§3)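 HT-29 cells in log phase, resuspended in serum-free RPMI 1640 at 1 × 10^7 cells/mL, inoculated 0.2 mL subcutaneously in the back of nude mice. At ~300 mm3, 18 mice were randomized to vehicle or two treatment groups. Dosing: 100 mg/kg in DMSO, ip at 0.01 mL/g, on days 0, 2 and 4. Tumor volume by caliper as (LW2)/2 and body weight recorded; n = 6 per group, mean ± SEM.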

HeLa [6] = assay: Induction of apoptosis in human HeLa cells assessed as late apoptotic cells at 100 nM after 48 hrs by FITC conjugated annexin-V/PI staining-based flow cytometry (reference value: 2.9%); format: functional
HeLa [7] = assay: Induction of cell cycle arrest in human HeLa cells assessed as decrease in G1 phase cells at 15 to 250 nM after 24 hrs by flow cytometry; format: functional, cell-based
Outline: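 5 × 10^5 exponentially growing HeLa cells were treated with 15–250 nM for 24 h, fixed in ice-cold 70% ethanol, then treated with lysis buffer containing RNase A and 0.1% Triton X-100. PI staining of DNA content, read by flow cytometry. Mean ± SEM of three independent experiments.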

HeLa [8] = assay: Induction of apoptosis in human HeLa cells assessed as decrease in Bcl2 protein level at 50 to 100 nM after 48 hrs by Western blot analysis; format: functional, cell-based
Outline: (§4)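 HeLa cells were treated for 24 or 48 h, washed in ice-cold PBS and lysed on ice for 30 min; lysates were spun at 15000g, 4 °C. 20 μg protein per lane on SDS-PAGE (7.5–15%), then PVDF. Blocked overnight at 4 °C, primary antibodies 2 h at room temperature, peroxidase secondary 60 min, ECL detection. Blots were reprobed for β-actin as loading control.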

HeLa [9] = assay: Cytotoxicity against human HeLa cells after 72 hrs by MTT assay; format: functional, cell-based
HeLa [10] = assay: Induction of apoptosis in human HeLa cells assessed as caspase3 activation at 50 to 100 nM after 24 to 48 hrs by Western blot analysis; format: functional, cell-based; outline: as §4
CCRF-CEM [11] = assay: Resistance ratio of IC50 for human CEM/VBL100 cells to IC50 for human CEM cells; format: functional
[12] = molecular target: T1, M-phase inducer phosphatase 3 (Homo sapiens) (UniProt P30307); assay: Induction of cdc2 (Tyr15) dephosphorylation in human HeLa cells at 50 to 100 nM after 24 hrs by Western blot analysis
T1 sequence (whole entry): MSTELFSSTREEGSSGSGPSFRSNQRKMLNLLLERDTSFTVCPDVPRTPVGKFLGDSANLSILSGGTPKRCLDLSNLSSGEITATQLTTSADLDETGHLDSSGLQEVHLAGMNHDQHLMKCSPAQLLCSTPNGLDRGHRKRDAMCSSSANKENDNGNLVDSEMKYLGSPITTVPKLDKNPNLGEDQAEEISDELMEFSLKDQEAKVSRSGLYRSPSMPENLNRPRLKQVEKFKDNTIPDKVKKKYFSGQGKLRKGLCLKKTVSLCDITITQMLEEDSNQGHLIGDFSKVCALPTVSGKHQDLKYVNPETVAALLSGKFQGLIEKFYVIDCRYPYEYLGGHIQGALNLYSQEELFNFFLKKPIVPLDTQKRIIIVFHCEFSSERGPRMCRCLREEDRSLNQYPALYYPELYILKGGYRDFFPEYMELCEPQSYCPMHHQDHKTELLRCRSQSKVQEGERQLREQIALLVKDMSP

[13] = Cytotoxicity against human CEM/VBL100 cells after 72 hrs by MTT assay; format: functional, cell-based; conditions: CEM/VBL100, 72 h; outline: as §1
HT-29 = assay: Anticancer activity against human HT-29 cells xenografted in BALB/c nude mouse assessed as reduction in tumor volume at 100 mg/kg, ip administered on days 0,2 and 4 measured on day 24 relative to vehicle treated control; format: functional; design: scale not given: the % may be the effect or the level left; conditions: route intraperitoneal; outline: as §3
Jurkat = assay: Cytotoxicity against human Jurkat cells after 72 hrs by MTT assay; format: functional, cell-based
Outline: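 8 × 10^3 cells/well were preincubated 18 h at 37 °C, 5% CO2, then given graded concentrations for 72 h, with final DMSO not above 0.25%. Viability was read by MTT. […] Mean ± SE from at least three experiments.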

[14] = molecular target: T1, M-phase inducer phosphatase 3 (Homo sapiens); assay: Induction of cdc25c phosphorylation in human HeLa cells at 50 to 100 nM after 24 hrs by Western blot analysis
A549 = assay: Resistance ratio of IC50 for human A549-T12 cells to IC50 for human A549 cells; format: functional
HeLa [15] = assay: Induction of apoptosis in human HeLa cells assessed as viable cells at 100 nM after 48 hrs by FITC conjugated annexin-V/PI staining-based flow cytometry (reference value: 86.7%); format: functional; conditions: read-out: Activity
Outline: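 Flow cytometry of HeLa cells after 24 or 48 h exposure, double-stained with annexin-V-FITC and propidium iodide. Excitation at 488 nm, emission at 525 nm (FITC) and 585 nm (PI). Quadrants scored as live, early apoptotic, late apoptotic or necrotic cells.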

HeLa [16] = assay: Induction of mitochondrial depolarization in human HeLa cells assessed as JC1 aggregate level after 48 hrs by JC1-based fluorescent staining (reference value: 99.2%); format: functional; outline: as §2

CCOc1ccc(-c2nnnn2-c2cc(OC)c(OC)c(OC)c2)cc1
IC50 [1]: 1100 nM | IC50 (LoVo [2]): 1.1 nM | IC50 (LoVo [3]): 0.7 nM | Activity (HeLa [4]): tde | IC50 (CCRF-CEM [5]): 3.1 nM | Activity (Mus musculus): Non-toxic | Activity (HeLa [6]): 27.7% | Activity (HeLa [7]): Active | Activity (HeLa [8]): Active | IC50 (HeLa [9]): 1.9 nM | Activity (HeLa [10]): Active | Ratio IC50 (CCRF-CEM [11]): 0.2 | induction [12]: Active | IC50 [13]: 0.7 nM | Activity (HT-29): 66% | IC50 (Jurkat): 0.16 nM | induction [14]: Active | Ratio IC50 (A549): 1 | viability at 0.1 µM (HeLa [15]): 36.1% | Activity (HeLa [16]): 0.09%
